Laboratory results published in the EternaBench riboswitch data.

Tested on: MS2 coat protein
Assay: apparent Kd, MS2 coat protein; higher = weaker binding; RNA-MaP array; FMN 200 µM where present
How it was run: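 The apparent Kd is the median of filtered binding-curve fits, one per cluster, to green signal normalised to red-channel RNA signal and control-cluster median Fmax. The clusters were on Illumina sequencing chips, and stalled E. coli RNA polymerase had transcribed the designs on them. Titration used SNAP-549-labelled MS2 coat protein from 0.7 or 1.5 nM, doubling to 3 µM, without and then with constant ligand, in 100 mM Tris-HCl pH 7.5, 80 mM KCl, 4 mM MgCl2, BSA, DTT, yeast tRNA and Tween-20.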

[1] = designed as: OFF switch for flavin mononucleotide, no ligand
[2] = ligand present: flavin mononucleotide, designed as: OFF switch for flavin mononucleotide
[3] = designed as: ON switch for flavin mononucleotide, no ligand
[4] = ligand present: flavin mononucleotide, designed as: ON switch for flavin mononucleotide

Sequence: GCCUCGCUGUGAGGAUAUUACGCCUACCGGCAAAAUGCGGUUUCAGGUCCGUAAGAAGGCACAUGAGGAUCACCCAUGUAAGAA
- apparent Kd [1]: 0.0267 µM
- apparent Kd [2]: 0.213 µM

Sequence: GCCUUACAUGAGGAUCACCCAUGUCAGGAUAUGUCAGAGUAGGUAAAACACCACUCUAAUAGAAGGGACAUGCA
- apparent Kd [1]: 0.0168 µM
- apparent Kd [2]: 0.0286 µM

Sequence: GCCUUAUCAGUCAGGAUAUACAAUAAAAUAAUUAAGUAGAAGGGACAUGAGGAUCACCCAUGUACAUUACAUUG
- apparent Kd [1]: 0.0186 µM
- apparent Kd [2]: 0.0535 µM

Sequence: GCCUUAUCCGUCAGGAUAUACAUUUUUUUUUUGUUGUAGAAGGGACAUGAGGAUCACCCAUGUACAUUACAUUG
- apparent Kd [1]: 0.0258 µM
- apparent Kd [2]: 0.0289 µM

Sequence: GCGAAGAACGAGAAGGCCACUACAUGAGGAUCACCCAUGUCGUGGUGUAUUGGAGGAUAUCGAUCGGCGUCUCAUGAGGACAUA
- apparent Kd [1]: 0.00535 µM
- apparent Kd [2]: 0.00544 µM

Sequence: GCGAAUUAGUGAGGAUAUACAUAAUUUAUAACUGUAGAAGGCACAAACCUCAAGACAUGAGGAUCACCCAUGUGGUAUUACGCU
- apparent Kd [1]: 0.112 µM
- apparent Kd [2]: 0.281 µM

Sequence: GCGCUUAUACAGAAGGCCAUAUACAUGAGGAUCACCCAUGUUAUUUGGUGGAGGAUAUGUUUAUUAUUACAGGUAGAUGAGCGC
- apparent Kd [3]: 0.0063 µM
- apparent Kd [4]: 0.00572 µM

Sequence: GCGGCCAACGUAGGAUAUCUUCAGCCACAGCACAUUGCUGUACAUGAGGAUCACCCAUGUCCUGGAGAGAAGGACGGACGGCAG
- apparent Kd [3]: 0.0377 µM
- apparent Kd [4]: 0.00873 µM

Sequence: GCGGUACAUGAGGAUCACCCAUGUCAGGAUAUCCGCUGUUUGUCGUUUGGCGGGCGGUGGAGAAGGGACCUCGC
- apparent Kd [1]: 0.09 µM
- apparent Kd [2]: 0.093 µM

Sequence: GCGGUUACGGUUGGCACUUAGCGAGAGGAUAUGGAAAACAAGACAUGAGGAUCACCCAUGUACUAUCAGAAGGCUCGAGCACGC
- apparent Kd [3]: 0.00776 µM
- apparent Kd [4]: 0.0058 µM

Sequence: GCGUAAUAGGUGUAGCUAGUCGUGCAAGAAGGGUGGUGAACAUGAGGAUCACCCAUGUGGUCAAUACAGGAUAUUGCUAUACGC
- apparent Kd [3]: 0.572 µM
- apparent Kd [4]: 0.139 µM

Sequence: GCGUACAUAUCAGGAUAUCAUUGAAUGGAUUAACACAGUGAAUACAUGAGGAUCACCCAUGUGCUUGAGAAGGGAUUACUACGC
- apparent Kd [1]: 0.0111 µM
- apparent Kd [2]: 0.0104 µM

Sequence: GCGUAUAUAAGAUUUAUUUAACAGUCAGAAGGUGAUAAUACGACAUGAGGAUCACCCAUGUAAUUCAAGGAUAUGAUCUUACGC
- apparent Kd [3]: 0.133 µM
- apparent Kd [4]: 0.0657 µM

Sequence: GCGUCAGAAUUAAUUGUGACAGACAGAAGGCAAUAGUAUGUGACCGACAUGAGGAUCACCCAUGUUGAGGAUAUGUAUUGACAC
- apparent Kd [1]: 0.00568 µM
- apparent Kd [2]: 0.00708 µM

Sequence: GCGUCAGAAUUAAUUGUGACAGACAGAAGGCAAUAGUUCAUGUCAGACAUGAGGAUCACCCAUGUUGAGGAUAUGUAUUUACAC
- apparent Kd [1]: 0.00605 µM
- apparent Kd [2]: 0.00629 µM

Sequence: GCGUCAGAAUUAAUUGUGACAGGCAGAAGGCCAUAUCUUAUGUCAGACAUGAGGAUCACCCAUGUGGAGGAUAUGCAGUUACAC
- apparent Kd [1]: 0.0115 µM
- apparent Kd [2]: 0.0191 µM

Sequence: GCGUCAGGAGGAUAUACAUGAGGAUCACCCAUGUAACACGGGAUAGUAGUAUAGUAGAGUAGAAGGCCUAUAGU
- apparent Kd [1]: 0.0375 µM
- apparent Kd [2]: 0.046 µM

Sequence: GCGUCUUAGUAGAAGGGACAUCGGCUGGUAAGCAUCAUCUCCUUCUCACAUGAGGAUCACCCAUGUCAGGAUAUACUAAGAUGC
- apparent Kd [1]: 0.0115 µM
- apparent Kd [2]: 0.0431 µM

Sequence: GCGUGACGGUGCGCGAGUGGACGGAGAAGGCAGACAUGAGGAUCACCCAUGUGAGCCUGCUAUUCUGAGGAUAUCCGUUCGCAC
- apparent Kd [1]: 0.0325 µM
- apparent Kd [2]: 0.15 µM

Sequence: GCGUGGAUAGCAGGAUAUAUGUUUCCUACAUGAGGAUCACCCAUGUAGGUGAUCAGCCGAGAAAAGUAGAAGGGCUAUCCAUGC
- apparent Kd [3]: 0.016 µM
- apparent Kd [4]: 0.0134 µM

Sequence: GCGUUCUUGUAGAAGGUACAAGAAAACUAUUAUUAACACAUGAAACAUGAGGAUCACCCAUGUAGUAAGGAUAUACAUGAACGC
- apparent Kd [3]: 0.0101 µM
- apparent Kd [4]: 0.00718 µM

Sequence: GCGUUGAUGUAGAAGGUACAUGAAUACUUUUAAUACCUCAAGUAACAUGAGGAUCACCCAUGUAGUAAGGAUAUACAUGAACGC
- apparent Kd [3]: 0.0347 µM
- apparent Kd [4]: 0.0295 µM

Sequence: GCGUUGUUGUAGAAGGUACAUGAAUACUUUUAAUACCUCAAGUAACAUGAGGAUCACCCAUGUAGUAAGGAUAUACAUGAACGC
- apparent Kd [3]: 0.0354 µM
- apparent Kd [4]: 0.0302 µM

Sequence: GCUACUUAUUUUAAGUAUGAUUUACUAGAAGGUAGAUACAUGAGGAUCACCCAUGUUUAGAGUUCUAAGGAUAUAGUUUGUAGC
- apparent Kd [3]: 0.00781 µM
- apparent Kd [4]: 0.00757 µM

Sequence: GCUAGUAUUGCAGGAUAUUGUAAAUUAUUAUUUCAAGAAGGGCAUUACAUGAGGAUCACCCAUGUCAUCCUUUGGAAUACUAGC
- apparent Kd [1]: 0.00619 µM
- apparent Kd [2]: 0.00651 µM

Sequence: GCUAUCGAUGUAGGAUAUGCUAGGGAAACCCUGGCAGAAGGACAUGAGGAUCACCCAUGUCAAUGGAUGGAGAGAAGAGAUGGC
- apparent Kd [1]: 0.0256 µM
- apparent Kd [2]: 0.0743 µM

Sequence: GCUAUCGGGUGAGGAUAUAUGGUUGUGAUUAAAAUAGAAGGCAUCUCAGAAGACAUGAGGAUCACCCAUGUAGUUAAGAUGGCA
- apparent Kd [3]: 0.0634 µM
- apparent Kd [4]: 0.0468 µM

Sequence: GCUAUUGGCUAAGGAUAUGGAUACAUGAGGAUCACCCAUGUAAGAAUUGUGAUCAUAUAAAUGAUCCAGAAGGUAGCUGUUAGC
- apparent Kd [1]: 0.28 µM
- apparent Kd [2]: 0.502 µM
